Screening results from PubChem.
This is a sample that favours compounds with a hit; in the whole collection about 3.9% have one here.
TAAR1 antag – antagonists of human TAAR1; Q96RJ0; CHO RD-HGA16 TAAR1, Fluo-8 calcium fluorescence, antagonist; inhibition, % at 3 µM; 360,000 compounds, 1.5% hits;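 active means inhibition above a per-plate cutoff, the mean inhibition of test compounds on that plate plus 3 SD, cut at about 49% in these data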;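 further: 0% = DMSO plus EC80 beta-PEA response and 100% = DMSO alone without agonist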
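Test system: RD-HGA16 CHO cells with stable hTAAR1 and Gα16 / Probe or stimulus: EC80 β-phenethylamine stimulus / Times: seeding 17-24 h prior, 75-min 37 °C, 30-min RT dye loading / Detection: Fluo-8 calcium-sensitive fluorescence / Read-out basis: % inhibition scaled between DMSO and EC80 PEA controls / Repeats: singlicate, one well per test compound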
TAAR1 ag – agonists of human TAAR1. Q96RJ0. CHO RD-HGA16 TAAR1, Fluo-8 calcium fluorescence; vehicle wells 0%, saturating PEA agonist 100%. activation, % at 3 µM. 360,000 compounds, 0.99% hits;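 active means activation above the mean activation of all test compounds in the run plus 3 SD, cut at about 38% in these data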
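test system = CHO RD-HGA16 cells carrying human TAAR1 plus Gα16 | schedule = 17-24 h seeding, 75 min 37 °C dye, 30 min RT | compound dosing = 3 µM single concentration | control set = DMSO and PEA EC100 | replicates = n 1 | signal = Fluo-8 fluorescence, 5 s baseline then 140 s kinetic read | measure = percent activation vs PEA EC100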
OX1R antag-1 – OX1R (human) antagonism; OX1R-expressing cells, FRET antagonist read-out; inhibition, % at 6.6 µM; 330,000 compounds, 1.8% hits; AID 485270; in the data active means inhibition mostly above about 38%, no sharp cut-off; inactive means mostly below about 40%;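 further: 0% = agonist challenge alone and 100% = reference antagonist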
Target sequence (O43613 whole entry, looked up): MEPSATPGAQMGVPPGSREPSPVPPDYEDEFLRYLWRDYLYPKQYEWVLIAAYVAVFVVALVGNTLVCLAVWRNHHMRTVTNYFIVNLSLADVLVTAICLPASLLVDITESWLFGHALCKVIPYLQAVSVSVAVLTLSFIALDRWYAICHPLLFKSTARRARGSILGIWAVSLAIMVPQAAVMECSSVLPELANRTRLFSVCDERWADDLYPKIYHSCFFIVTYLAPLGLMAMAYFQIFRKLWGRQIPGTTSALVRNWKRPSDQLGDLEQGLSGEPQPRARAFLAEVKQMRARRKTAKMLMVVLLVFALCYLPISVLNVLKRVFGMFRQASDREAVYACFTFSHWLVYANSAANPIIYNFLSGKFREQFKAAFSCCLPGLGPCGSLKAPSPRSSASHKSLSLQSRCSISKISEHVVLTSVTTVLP
OX1R antag-2 – human HCRTR1 antagonism; O43613; CHO/OX1R cells, Fluo-8 calcium fluorescence, orexin A; inhibition, % at 5 µM; 330,000 compounds, 0.43% hits; AID 434989;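 active means inhibition above its plate's threshold, mean inhibition of all tested compounds on the plate plus 3 SD, cut at about 37% in these data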;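 further: 0% = orexin A challenge wells and 100% = SB-334867-A antagonist wells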
CHO parental Ca – signal in parental CHO cells, OX1R antagonist counter-screen; parental CHO-K1, ATP-induced calcium, Fluo-8 fluorescence; inhibition, % at 5.6 µM; 330,000 compounds, 0.63% hits;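 active means inhibition above that plate's mean sample inhibition plus 3 SD, cut at about 26% in these data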;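 further: 0% = ATP-challenged DMSO wells and 100% = DMSO wells without ATP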
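Material: Parental CHO cells | Reagent: ATP | Compound dosing: Single nominal dose of 5.6 µM per compound | Detection: Intracellular calcium via Fluo-8 no-wash fluorescent dye | Read-out: % inhibition of ATP-induced calcium mobilization | Benchmarks: Low control ATP plus DMSO, high control DMSO only | Replicates: Singlicate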
TAAR1 ag conf – human TAAR1 agonism, confirmed | CHO RD-HGA16 TAAR1, Fluo-8 calcium fluorescence; scaled: DMSO 0%, maximal phenethylamine 100% | activation, % at 3 µM | 2,400 compounds, 82% hits | shares compounds with TAAR1 ag;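 active means activation above a cutoff set at the run's mean compound activation plus 3 SD, cut at about 39% in these data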
Ga16 ag counter – nonselective agonism, TAAR1 counter-screen. shares compounds with TAAR1 ag. CHO-Ga16 parental, Fluo-8 calcium fluorescence; normalized to maximal ATP response, DMSO zero. activation, % at 3 µM. 2,400 compounds, 50% hits;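 active means activation above the run cutoff, the mean activation over all tested wells plus 3 SD, cut at about 12% in these data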;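 further: 0% = DMSO wells and 100% = maximal ATP response on the peak over basal ratio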
TAAR1 desensitize – counter-screen for human TAAR1 agonists: agonists that desensitize TAAR1 | shares compounds with TAAR1 ag | CHO RD-HGA16 hTAAR1, Fluo-8 calcium, beta-PEA response inhibition | inhibition, % at 3 µM | 2,400 compounds, 46% hits;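 active means inhibition above the run cutoff, the mean inhibition of all test compounds plus 3 SD, cut at about 49% in these data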;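 further: beta-PEA stimulus applied at its EC80; loss of beta-PEA calcium signal after compound pretreatment read as receptor desensitization; 0% = DMSO with beta-PEA at EC80 and 100% = DMSO alone without agonist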
Ga16 nonsel ant – counter-screen for TAAR1 agonists: nonselective Ga16 antagonists | AID 651952 | 2,400 compounds, 39% hits | shares compounds with TAAR1 ag | CHO-Ga16 ATP-induced calcium, Fluo-8 fluorescence | inhibition, % at 3 µM;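 active means inhibition above the plate's mean compound inhibition plus 3 SD, computed per plate, cut at about 22% in these data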;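 further: 0% = EC80 ATP with DMSO and 100% = DMSO wells without ATP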
* marks the source's active call; other numbers are inactive results.

Screening N[C@H](CO)Cc1ccccc1 returned TAAR1 antag 14, TAAR1 ag 52*, TAAR1 ag conf 74*, Ga16 ag counter 1, TAAR1 desensitize 37 and Ga16 nonsel ant 9.
Screening Cc1nc2ccccn2c1P(=S)(c1ccccc1)c1ccccc1 returned TAAR1 antag 17 and TAAR1 ag 7.
Screening c1ccc2c(NC3=NCCS3)cccc2c1 returned TAAR1 antag -1, TAAR1 ag 43*, OX1R antag-1 27, OX1R antag-2 -40, CHO parental Ca -31, TAAR1 ag conf 82*, Ga16 ag counter 15*, TAAR1 desensitize 47 and Ga16 nonsel ant 5.
For CCCC1(CC(C)CC)C(=O)NC(=O)NC1=O (stereo not drawn) the results were TAAR1 antag 4, TAAR1 ag 51*, TAAR1 ag conf 78*, Ga16 ag counter 0, TAAR1 desensitize 25 and Ga16 nonsel ant 10.
Cc1cccn2c(=O)c3c(nc12)N1CCCCCC1C1(C3)C(=O)N(C)C(=O)N(C)C1=O (stereo not drawn) was read as TAAR1 antag -21, TAAR1 ag -3, OX1R antag-1 2, OX1R antag-2 -28 and CHO parental Ca -21.
COc1cc(/C=C/[N+](=O)[O-])ccc1OC(=O)c1cccnc1 was read as TAAR1 antag 24, TAAR1 ag 56*, TAAR1 ag conf 87*, Ga16 ag counter 62*, TAAR1 desensitize 67* and Ga16 nonsel ant 60*.
`CCN(CC)S(=O)(=O)c1ccc(N=Cc2c(O)n(-c3ccccc3)c(=O)[nH]c2=O)cc1` gave TAAR1 antag -16, TAAR1 ag -1, OX1R antag-1 40, OX1R antag-2 -25 and CHO parental Ca -5.
Screening CC1CCOC(=O)C=CC=CC(=O)OC2CC3OC4C5OC5(C)C(O)CC4(COC(=O)C1O)C2(C)C31CO1 (stereo not drawn) returned TAAR1 antag 6 and TAAR1 ag 1.
For CCCCN1C(=O)NC(=O)C2(Cc3c(nc4ccccn4c3=O)N3CCc4ccccc4C32)C1=O (stereo not drawn) the results were TAAR1 antag 24, TAAR1 ag 61*, OX1R antag-1 1, OX1R antag-2 -27, CHO parental Ca -5, TAAR1 ag conf 90*, Ga16 ag counter 33*, TAAR1 desensitize 40 and Ga16 nonsel ant 11.
`CCCCN1C(=O)NC(=O)C2(Cc3c(nc4c(C)cccn4c3=O)N3CCc4ccccc4C32)C1=O` (stereo not drawn) gave TAAR1 antag 38, TAAR1 ag 57*, OX1R antag-1 1, OX1R antag-2 -30, CHO parental Ca -29, TAAR1 ag conf 72*, Ga16 ag counter 28*, TAAR1 desensitize 49* and Ga16 nonsel ant 27*.
`O=C1NC(=O)N(c2ccc(Cl)cc2)C(=O)/C1=C\c1ccc(Sc2nc3ccccc3[nH]2)o1` gave TAAR1 antag 34, TAAR1 ag 60*, OX1R antag-1 17, OX1R antag-2 4, CHO parental Ca 19, TAAR1 ag conf 6, Ga16 ag counter 7, TAAR1 desensitize 17 and Ga16 nonsel ant 20.
`CC(=O)OC1CC2OC3C=C(C)CCC3(C)C1(C)C21CO1` (stereo not drawn) gave TAAR1 antag -31 and TAAR1 ag 4.
